From ChEMBL document CHEMBL1255336, “Single-dose safety and pharmacokinetics of ST-246, a novel orthopoxvirus egress inhibitor” (Antimicrob Agents Chemother, 2008)

Tests used:
Homo sapiens [1] = assay: Toxicity in fasting healthy human assessed as constipation at 1000 mg, po administered as single dose measured after 48 hrs; format: organism-based; settings: in vivo
Outline: (§1)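 Randomized, placebo-controlled single oral dose in healthy adults, groups of 10 (8 drug, 2 placebo), dose escalated after safety review. Fasting groups got 500, 1,000 or 2,000 mg; one group got 1,000 mg fed. Treatment-emergent adverse events, vital signs, hematology, chemistries, urinalysis and ECG were recorded through day 1 and follow-up at weeks 1 and 4. Drug relation was judged blinded.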

[2] = AUC(0 to infinity) in nonfasting healthy human at 1000 mg, po administered as single dose measured after 72 hrs; format: ADME, organism-based; parameters: dose 1000 mg, time infinity, route oral; settings: plasma
Outline: (§2)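 Randomised placebo-controlled single oral dose in healthy subjects (8 active, 2 placebo per group); groups 1–3 fasting, group 4 nonfasting. Plasma sampled predose to 48 h (groups 1–3) or 72 h (group 4), centrifuged 4°C, stored –70°C. LC-MS/MS with analog internal standard. Noncompartmental analysis on actual times; Cmax observed; AUC by trapezoid rule, extrapolated with kel; CL = dose/AUC0-∞.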

[3] = Apparent oral clearance in nonfasting healthy human at 1000 mg, po administered as single dose measured after 72 hrs; format: ADME, organism-based; settings: in vivo; outline: as §2
Homo sapiens [4] = assay: Toxicity in fasting healthy human assessed as back pain at 500 mg, po administered as single dose measured after 48 hrs; format: organism-based; settings: in vivo; outline: as §1
[5] = AUC(0 to infinity) in fasting healthy human at 2000 mg, po administered as single dose measured after 48 hrs; format: ADME, organism-based; parameters: dose 2000 mg, time infinity, route oral; settings: plasma; outline: as §2
[6] = Tmax in nonfasting healthy human at 1000 mg, po administered as single dose measured after 72 hrs; format: ADME, organism-based; settings: in vivo
Outline: (§3)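 Healthy volunteers (8 active, 2 placebo) given a single 1,000 mg oral dose in the fed state. Plasma sampled predose, at 0.5–12 h, 24, 48 and 72 h postdose and analysed by validated LC-MS/MS. Noncompartmental analysis on actual sampling times. Tmax observed directly; t1/2 from kel fitted to ≥3 terminal log-linear points. Median values.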

[7] = Terminal half life in fasting healthy human at 2000 mg, po administered as single dose measured after 48 hrs; format: ADME, organism-based; settings: in vivo
Outline: (§4)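 Healthy volunteers, 8 per group on active drug (2 placebo), single fasting oral dose. Venous plasma drawn predose and 0.5–12, 24, 48 h postdose, kept at –70°C, assayed by validated LC-MS/MS with analog internal standard. Noncompartmental analysis on actual times; Tmax observed directly; kel by log-linear regression of ≥3 terminal points; CL = dose/AUC0-∞. Median values.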

[8] = Apparent oral clearance in fasting healthy human at 1000 mg, po administered as single dose measured after 48 hrs; format: ADME, organism-based; settings: in vivo; outline: as §2
[9] = Terminal half life in nonfasting healthy human at 1000 mg, po administered as single dose measured after 72 hrs; format: ADME, organism-based; settings: in vivo; outline: as §3
[10] = AUClast in nonfasting healthy human at 1000 mg, po administered as single dose measured after 72 hrs; format: ADME, organism-based; parameters: time < 72 hr, dose 1000 mg, route oral; settings: plasma; outline: as §2
[11] = Cmax in fasting healthy human at 500 mg, po administered as single dose measured after 48 hrs; format: ADME, organism-based; parameters: dose 500 mg, route oral; settings: in vivo; outline: as §2
[12] = Median half life in fasting healthy human at 2000 mg, po administered as single dose measured after 48 hrs; format: ADME, organism-based; settings: in vivo; outline: as §4
[13] = Apparent oral clearance in fasting healthy human at 2000 mg, po administered as single dose measured after 48 hrs; format: ADME, organism-based; settings: in vivo; outline: as §4
[14] = Median half life in fasting healthy human at 500 mg, po administered as single dose measured after 48 hrs; format: ADME, organism-based; settings: in vivo; outline: as §4
[15] = Plasma clearance in fasting healthy human at 2000 mg, po administered as single dose measured after 48 hrs; format: ADME, organism-based; outline: as §2
Homo sapiens [16] = assay: Toxicity in fasting healthy human assessed as adverse events at 1000 mg, po administered as single dose measured after 48 hrs; format: organism-based; settings: in vivo; outline: as §1
Homo sapiens [17] = assay: Toxicity in fasting healthy human assessed as feeling abnormal at 500 mg, po administered as single dose measured after 48 hrs; format: organism-based; settings: in vivo; outline: as §1
[18] = AUClast in fasting healthy human at 2000 mg, po administered as single dose measured after 48 hrs; format: ADME, organism-based; parameters: time < 48 hr, dose 2000 mg, route oral; settings: plasma; outline: as §2
[19] = Cmax in nonfasting healthy human at 1000 mg, po administered as single dose measured after 72 hrs; format: ADME, organism-based; parameters: dose 1000 mg, route oral; settings: in vivo; outline: as §2
[20] = AUC(0 to infinity) in fasting healthy human at 1000 mg, po administered as single dose measured after 48 hrs; format: ADME, organism-based; parameters: dose 1000 mg, time infinity, route oral; settings: plasma; outline: as §2
[21] = Terminal half life in fasting healthy human at 1000 mg, po administered as single dose measured after 48 hrs; format: ADME, organism-based; settings: in vivo; outline: as §4
[22] = Plasma clearance in fasting healthy human at 500 mg, po administered as single dose measured after 48 hrs; format: ADME, organism-based; outline: as §2
[23] = Apparent Cmax in nonfasting healthy human at 1000 mg, po administered as single dose measured after 72 hrs; format: ADME, organism-based; parameters: dose 1000 mg, route oral; settings: in vivo; outline: as §2
[24] = Tmax in fasting healthy human at 500 mg, po administered as single dose measured after 48 hrs; format: ADME, organism-based; settings: in vivo; outline: as §4
[25] = AUClast in fasting healthy human at 1000 mg, po administered as single dose measured after 48 hrs; format: ADME, organism-based; parameters: dose 1000 mg, time < 48 hr, route oral; settings: plasma; outline: as §2
Homo sapiens [26] = assay: Toxicity in fasting healthy human assessed as headache at 500 mg, po administered as single dose measured after 48 hrs; format: organism-based; settings: in vivo; outline: as §1
[27] = AUC(0 to infinity) in fasting healthy human at 500 mg, po administered as single dose measured after 48 hrs; format: ADME, organism-based; parameters: dose 500 mg, route oral, time infinity; settings: plasma; outline: as §2
[28] = AUClast in fasting healthy human at 500 mg, po administered as single dose measured after 48 hrs; format: ADME, organism-based; parameters: dose 500 mg, time < 48 hr, route oral; settings: plasma; outline: as §2
Homo sapiens [29] = assay: Toxicity in fasting healthy human assessed as neutropenia at 1000 mg, po administered as single dose measured after 48 hrs; format: organism-based; settings: in vivo; outline: as §1
[30] = Apparent oral clearance in fasting healthy human at 500 mg, po administered as single dose measured after 48 hrs; format: ADME, organism-based; settings: in vivo; outline: as §2
[31] = Terminal half life in fasting healthy human at 500 mg, po administered as single dose measured after 48 hrs; format: ADME, organism-based; settings: in vivo; outline: as §4
Homo sapiens [32] = assay: Toxicity in healthy human assessed as adverse events at 1000 mg, po administered as single dose measured after 72 hrs; format: organism-based; settings: in vivo; outline: as §1
Homo sapiens [33] = assay: Toxicity in fasting healthy human assessed as adverse events at 500 mg, po administered as single dose measured after 48 hrs; format: organism-based; settings: in vivo
Outline: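 Healthy subjects given single oral dose, 8 active and 2 placebo per group. Safety covered adverse events, vital signs, ECG (day 1 and week 4), hematology, chemistries, urinalysis before and after dosing. Follow-up visits at week 1 and week 4. Cohort safety was reviewed before the next dose group.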

[34] = Tmax in fasting healthy human at 1000 mg, po administered as single dose measured after 48 hrs; format: ADME, organism-based; settings: in vivo
[35] = Cmax in fasting healthy human at 1000 mg, po administered as single dose measured after 48 hrs; format: ADME, organism-based; parameters: dose 1000 mg, route oral; settings: in vivo; outline: as §2
[36] = Cmax in fasting healthy human at 2000 mg, po administered as single dose measured after 48 hrs; format: ADME, organism-based; parameters: dose 2000 mg, route oral; settings: in vivo; outline: as §2
[37] = Tmax in fasting healthy human at 2000 mg, po administered as single dose measured after 48 hrs; format: ADME, organism-based; settings: in vivo; outline: as §4
[38] = Plasma clearance in fasting healthy human at 1000 mg, po administered as single dose measured after 48 hrs; format: ADME, organism-based; outline: as §2
Homo sapiens [39] = assay: Median half life in fasting healthy human at 1000 mg, po administered as single dose measured after 48 hrs; format: ADME, organism-based; settings: in vivo
Homo sapiens [40] = assay: Toxicity in healthy human assessed as headache at 1000 mg, po administered as single dose measured after 72 hrs; format: organism-based; settings: in vivo; outline: as §1
[41] = Plasma clearance in nonfasting healthy human at 1000 mg, po administered as single dose measured after 72 hrs; format: ADME, organism-based; outline: as §2

For O=C(NN1C(=O)[C@@H]2[C@@H]3C=C[C@@H]([C@H]4C[C@@H]34)[C@@H]2C1=O)c1ccc(C(F)(F)F)cc1 [TECOVIRIMAT], the Activity (Homo sapiens [1]) was 12.5%, the AUC(0-inf) [2] was 35900 ng·h/mL and the CL/F [3] was 500 mL/min. It also gave an Activity (Homo sapiens [4]) of 12.5%, an AUC(0-inf) [5] of 25700 ng·h/mL and a Tmax [6] of 5 h. For the same molecule, the half-life [7] was 22 h, the CL/F [8] was 817 mL/min and the half-life [9] was 17 h. For the same molecule, the AUC(0-t) at 72 h [10] was 34100 ng·h/mL, the Cmax [11] was 934 ng/mL and the half-life [12] was 18.9 h. The CL/F [13] was 1320 mL/min, the half-life [14] was 20.9 h and the CL/F [15] was 1290 mL/min. The Activity (Homo sapiens [16]) was 12.5%, the Activity (Homo sapiens [17]) was 12.5% and the AUC(0-t) at 48 h [18] was 24500 ng·h/mL. The Cmax [19] was 2930 ng/mL, the AUC(0-inf) [20] was 24900 ng·h/mL and the half-life [21] was 40 h. It also gave a CL/F [22] of 860 mL/min, a Cmax [23] of 3120 ng/mL and a Tmax [24] of 2 h. The AUC(0-t) at 48 h [25] was 21100 ng·h/mL, the Activity (Homo sapiens [26]) was 12.5% and the AUC(0-inf) [27] was 9810 ng·h/mL. The AUC(0-t) at 48 h [28] was 9880 ng·h/mL, the Activity (Homo sapiens [29]) was 12.5% and the CL/F [30] was 883 mL/min. It also gave a half-life [31] of 26 h, an Activity (Homo sapiens [32]) of 12.5% and an Activity (Homo sapiens [33]) of 25%. It also gave a Tmax [34] of 3 h, a Cmax [35] of 1810 ng/mL and a Cmax [36] of 2550 ng/mL. It also gave a Tmax [37] of 3 h, a CL/F [38] of 838 mL/min and a t1/2 (Homo sapiens [39]) of 19.8 h. It also gave an Activity (Homo sapiens [40]) of 12.5% and a CL/F [41] of 513 mL/min.
